# Screening results as filed in PubChem BioAssay.
# APJ agonist: APJ receptor agonism. CHO-K1 APJ PathHunter beta-arrestin, luminescence; 0% DMSO wells, 100% apelin. P35414. hit rate 0.11% among 330,000. activation, % at 20 µM. AID 2520;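 active = activation more than six SD over the plate average, tested at 20 µM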;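 note: 0% = DMSO alone and 100% = apelin-13 at 10 nM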
#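 Assay system – PathHunter CHO-K1 APJ (AGTRL-1) beta-arrestin reporter cells · Compound – one dose, 20 µM compound, 1% DMSO · Timing – compound 90 min 25 °C, reagent 1 h · Measured by – luminescence from split beta-galactosidase complementation, Galacton Star/Emerald II substrate · Measure – beta-arrestin recruitment to APJ as agonist activity, luminescent signal · Benchmarks – DMSO vs Apelin-13 10 nM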
# CXCR6 block: CXCR6 (human) receptor inhibition; CHO-K1 PathHunter CXCR6 beta-arrestin, luminescence; inhibition, % at 20 µM; hit rate 0.36% among 360,000; AID 602244; in the data active = inhibition above about 34%, passing the limit was not always enough;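 note: antagonist mode with CXCL16 agonist at 10 nM final; 0% = 10 nM CXCL16 with DMSO and 100% = unstimulated wells without agonist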
# iPSC survival up: increases survival of single human iPS cells. hiPSC single-cell survival, ATPlite luminescence; 100% = ROCK inhibitor wells, 0% = DMSO. survival enhancement, % at 20 µM. hit rate 0.044% among 360,000. AID 602274; in the data active = survival enhancement above about 18%;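 note: cells exposed to compounds for 16 hours before the ATP read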
# APJ antagonist: APJ receptor antagonism | CHO-K1 APJ beta-arrestin complementation, luminescence | inhibition, % at 20 µM | hit rate 0.32% among 330,000;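 active = inhibition above about 40% at 20 µM, limit read from the data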;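 note: cells challenged with 10 nM apelin-13 agonist together with compound; plate controls were apelin-13 plus DMSO wells for no effect and DMSO wells lacking apelin-13 for full effect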
# CCR6 antagonist: CCR6 (human) receptor antagonism. hit rate 0.49% among 340,000. AID 493098. inhibition, % at 20 µM. P51684. CHO-K1 CCR6 PathHunter beta-arrestin, luminescence, CCL20-stimulated;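 active = compounds whose inhibition of the agonist-driven luminescence signal at 20 µM reaches about 50%, limit read from the data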;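 note: cells stimulated with CCL20 at 14 nM final; plate controls were DMSO with CCL20 for no effect and DMSO without agonist for full effect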
# Target sequence (P51684 whole entry, looked up): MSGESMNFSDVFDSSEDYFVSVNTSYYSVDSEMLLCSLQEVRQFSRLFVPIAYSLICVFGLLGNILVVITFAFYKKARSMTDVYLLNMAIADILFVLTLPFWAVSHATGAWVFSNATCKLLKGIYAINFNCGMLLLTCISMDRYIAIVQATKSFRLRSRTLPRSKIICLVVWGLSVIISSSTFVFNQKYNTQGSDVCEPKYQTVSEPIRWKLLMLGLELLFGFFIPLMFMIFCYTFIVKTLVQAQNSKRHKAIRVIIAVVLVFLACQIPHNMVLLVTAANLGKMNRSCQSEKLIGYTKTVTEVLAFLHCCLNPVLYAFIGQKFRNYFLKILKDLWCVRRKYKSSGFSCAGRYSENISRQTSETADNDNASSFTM
# EBI2 block: blocks human EBI2 receptor beta-arrestin signaling | P32249 | EBI2 beta-arrestin recruitment, luminescence, 7a,25-OHC stimulated | inhibition, % at 5 µM | hit rate 0.81% among 360,000; in the data active = inhibition above about 38%;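 note: enzyme fragment complementation signal reports receptor beta-arrestin coupling in cells; 0% = agonist plus DMSO wells and 100% = wells without agonist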
# APJ antag conf: APJ receptor antagonism confirmation; APJ beta-arrestin recruitment, luminescence, antagonist mode; shares compounds with APJ antagonist; inhibition, % at 20 µM; hit rate 66% among 950; in the data active = inhibition above about 50%
# Starred values were filed as active, the others as inactive; . = not tested or not shown. Rows were chosen to be rich in hits. Some 1.5% of all compounds tested hit in one or more screens of this group.
SMILES,APJ agonist,CXCR6 block,iPSC survival up,APJ antagonist,CCR6 antagonist,EBI2 block,APJ antag conf
O=[N+]([O-])c1cccc(/C=N/NS(=O)(=O)c2ccccc2)c1,-10,10,0,65*,47,5,68*
Cc1ccc(C(=O)NCc2ccco2)cc1S(=O)(=O)N1CCCCC1,-7,4,2,5,14,-2,.
COc1ccccc1NS(=O)(=O)c1cc([N+](=O)[O-])ccc1N/N=C/c1c(C)[nH]c2ccccc12,-13,46*,-2,58*,58*,39*,84*
COc1ccc(C(C#N)=C2C=C(Cl)C(=NO)C=C2Cl)cc1,.,28,-2,.,.,-17,.
CCOC(=O)c1cnc2c(cnn2C)c1NCCC(O)C(F)(F)F (stereo not drawn),0,4,-2,48*,9,-6,33
NC(=O)C(CCc1nc2ccccc2[nH]1)NS(=O)(=O)c1ccccc1 (stereo not drawn),.,5,3,.,.,-3,.
CCN(C(=O)Cn1c(Cl)nc2c1c(=O)n(C)c(=O)n2C)C1CCCCC1,-2,0,-1,-18,-7,-7,.
COc1ccc(C(c2nnnn2C2CCCC2)N2CCC(C)CC2)c(OC)c1 (stereo not drawn),-5,4,-1,17,3,2,.
Cc1nn(CCC(=O)NNC(=S)Nc2ccc(F)cc2)c(C)c1Br,-5,16,-2,52*,28,10,108*
Cc1occc1C(=O)NNC(=S)Nc1cccc([N+](=O)[O-])c1,-5,4,-3,45*,32,-4,47
CC(C)NC(=S)N/N=C1\CCCCC1C1CCCCC1 (stereo not drawn),-7,28,-4,43*,85*,-10,85*
CCOC(=O)c1c(C)nc2sc(C(=O)Nc3ccccc3)c(N)c2c1-c1ccc(OC)cc1,-7,10,-3,41*,-3,37,23
CCOc1cc2[nH]c(=S)n(C3CC3)c(=O)c2cc1OCC,0,0,0,16,-2,-2,.
O=C(COc1ccccc1)OCC(=O)c1ccc(S(=O)(=O)N2CCCCC2)cc1,-7,42*,0,85*,68*,14,116*
COc1ccccc1CNC(=O)CN1C(=O)NC2(CCOc3ccccc32)C1=O (stereo not drawn),-2,1,0,0,-1,-3,.
Cc1ccc(S(=O)(=O)Nc2cncnc2NS(=O)(=O)c2ccc(C)cc2)cc1,.,4,-3,.,-3,10,.
CC1(O)CC(c2ccc(Cl)cc2)=NN1C(=O)c1ccc([N+](=O)[O-])cc1 (stereo not drawn),-8,17,-1,41*,68*,20,70*
CCN(CC)S(=O)(=O)c1ccc2oc(SCC(=O)Nc3cc(C)on3)nc2c1,-10,12,0,43*,.,6,53*
CC(=NOC(=O)c1ccc(I)cc1)c1nccs1,.,3,-1,.,.,-3,.
O=C(Cc1coc(-c2ccc(F)cc2)n1)NC1CCCCC1,-3,1,-1,60*,5,1,20
COc1ccc(C(C[N+](=O)[O-])c2c(-c3ccccc3)cc3ccccn23)cc1OC (stereo not drawn),7,-6,3,-20,13,2,.
CCCNC(=O)C1(C)CCN(C(=O)c2cccc(C#N)c2)C1 (stereo not drawn),.,-4,-3,.,.,-3,.
Cc1ccc(NS(=O)(=O)c2cc([N+](=O)[O-])ccc2N/N=C/c2sc(N3CCOCC3)nc2-c2ccccc2)c(C)c1,-9,49*,0,68*,60*,5,119*
CC1(C)C(c2ccccc2)=NC(c2ccc(Br)cc2)N1O (stereo not drawn),-11,34,-4,77*,58*,20,33
O=C1CN(C(=O)c2ccc(Cl)c([N+](=O)[O-])c2)c2ccccc2N1,-1,3,0,41*,4,-16,-8
SMILES,APJ agonist,CXCR6 block,iPSC survival up,APJ antagonist,CCR6 antagonist,EBI2 block,APJ antag conf
Cc1ccc(NC(=O)C2(C)CCN2Cc2csc3ccccc23)cc1 (stereo not drawn),.,0,0,.,.,10,.
COc1cccc(NC(=O)C(NCCc2ccc(S(N)(=O)=O)cc2)c2ccccc2)c1 (stereo not drawn),2,2,1,2,18,3,.
COc1cc(/C=C2\SC(c3ccc(C)cc3)=NC2=O)cc(OC)c1O,-11,38,-2,56*,65*,11,77*
CCCCN(Cc1nc2ccccc2c(=O)[nH]1)C(=O)CN1C(=O)NC2(CCCCC2)C1=O,-3,6,0,-6,5,-3,.
COc1ccc(NC(=S)NNc2ccc(S(=O)(=O)Nc3ccccc3C(=O)O)cc2[N+](=O)[O-])cc1,-11,43*,2,56*,68*,21,100*
O=C(CNc1cccc(Cl)c1)c1ccc(Br)cc1,-12,37,0,69*,62*,-2,90*
COc1cc(/C=N/n2c(=S)[nH]nc(C)c2=O)cc([N+](=O)[O-])c1O,-4,3,0,5,-2,17,.
N#Cc1c(-c2ccc(Br)cc2)cc(-c2cccnc2)nc1N,-4,3,-1,3,14,5,.
NNc1nc(-c2ccccc2)cc(-c2ccccc2)n1,-11,45*,0,97*,63*,15,122*
COc1ccc(-c2c3c(nc4sc(C(=O)Nc5ccccc5)c(N)c24)CCC3)cc1,-17,21,-4,71*,10,34,38
CCN(CC(=O)Nc1ccc(NC(C)=O)cc1)C(=O)c1cn(-c2ccccc2)nc1-c1cccs1,0,-10,0,0,-4,-1,.
CN(Cc1ccccc1)C(=O)COC(=O)C1CCN(S(=O)(=O)c2ccc(Cl)c(C(F)(F)F)c2)CC1,-5,-4,0,7,4,6,.
CCC[C@@H](CN1CCC[C@H]1CN1C(N)=NC[C@H]1CC(C)C)N1C[C@@H](Cc2ccccc2)N(CCc2ccc(Cl)c(Cl)c2)C1=N,5,6,2,42*,17,-5,57*
O=C(COC(=O)c1ccccc1)c1ccc(S(=O)(=O)N2CCCCC2)cc1,-17,27,0,27,38,26,.
Cn1cccc1C1CCCN1CC(=O)Nc1ccc(C(N)=O)cc1 (stereo not drawn),2,1,0,-6,-6,6,.
N=C1SC(c2ccccc2)C(=O)N1c1ncc(Cc2ccccc2)s1 (stereo not drawn),-3,24,-1,-9,45,1,.
Cn1c(=O)c(C(=S)NC(=O)C2CC2)c(N)n(Cc2ccccc2)c1=O,-13,.,.,42*,.,.,72*
CCn1c(SC)nnc1C1CCCN(CC(=O)Nc2ccccc2N2CCOCC2)C1 (stereo not drawn),1,6,0,2,-11,5,.
